Activity calls are given as the source filed them. The rule behind the calls is not given here.
Assays:
[1] = Plasma concentration in C57BL/6 mouse at 3 mg/kg, iv administered as single dose measured within 1 hr post dose by HPLC-MS/MS analysis; format: ADME, organism-based
Outline: (§1)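 Male C57BL/6 mice received a single 3 mg/kg iv or 10 mg/kg po dose in 5% DMSO/70% PEG400/25% water. Plasma was sampled at set times over 24 h and analysed by HPLC-MS/MS, with a quantification limit of 0.5 ng/mL. Values are mean ± SD of three mice.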

[2] = Plasma clearance in C57BL/6 mouse at 3 mg/kg, iv; format: ADME, organism-based
Outline: (§2)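 Male C57BL/6 mice received a single 3 mg/kg iv or 10 mg/kg po dose of a solution in 5% DMSO, 70% PEG400 and 25% water. Results are terminal half-life (h), plasma clearance (mL min−1 kg−1), Vss (L/kg), Tmax (h), Cmax (ng/mL) and oral bioavailability. Values are mean ± SD of three mice.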

[3] = Plasma concentration in C57BL/6 mouse at 10 mg/kg, po administered as single dose measured at 24 hrs by HPLC-MS/MS analysis; format: ADME, organism-based; outline: as §1
[4] = Volume of distribution in steady state in C57BL/6 mouse at 3 mg/kg, iv; format: ADME, organism-based; details: in vivo, read-out: Vdss; outline: as §2
[5] = Oral bioavailability in C57BL/6 mouse at 10 mg/kg; format: ADME, organism-based; details: in vivo; outline: as §2
[6] = Selectivity index, ratio of CC50 for HEK293T cells to EC50 for full length Gaussia princeps Gluc-tagged Chikungunya virus IMT; format: toxicity; details: human, read-out: Ratio CC50/EC50
Chikungunya virus [7] = test: Antiviral activity against Chikungunya virus IMT infected in HEK 293T cells assessed as reduction in viral load at 25 uM measured up to 24 hrs by qRT-PCR analysis relative to control; format: functional
[8] = Cmax in C57BL/6 mouse at 10 mg/kg, po; format: ADME, organism-based; set-up: dose 10 mg/kg, route oral; details: in vivo; outline: as §2
Liver = test: Intrinsic clearance in human liver microsomes; format: ADME, microsome
Outline: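 Intrinsic clearance was measured in human liver microsome incubation and expressed in μL min−1 mg−1 microsomal protein.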

Chikungunya virus [9] = test: Antiviral activity against Chikungunya virus IMT infected in HEK 293T cells assessed as reduction in viral load measured up to 24 hrs by qRT-PCR analysis relative to control; format: functional, cell-based
[10] = Tmax in C57BL/6 mouse at 10 mg/kg, po; format: ADME, organism-based; details: in vivo; outline: as §2
Chikungunya virus [11] = test: Antiviral activity against full length Gaussia princeps Gluc-tagged Chikungunya virus IMT infected in HEK293T cells assessed as reduction in virus infection after 24 hrs by Gaussia luciferase reporter gene assay; format: functional, cell-based; details: HEK-293T
[12] = Terminal half life in C57BL/6 mouse at 3 mg/kg, iv; format: ADME, organism-based; details: in vivo, read-out: beta t1/2 (converted); outline: as §2
[13] = Terminal half life in C57BL/6 mouse at 10 mg/kg, po; format: ADME, organism-based; details: in vivo, read-out: beta t1/2 (converted); outline: as §2
[14] = Half life in human liver microsomes; format: ADME, microsome
Outline: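 Compounds were incubated with human liver microsomes. Half-life = ln(2)/slope, where the slope is ln(% detected) plotted against time, using the mean of at least 3 independent experiments.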

Chikungunya virus [15] = test: Antiviral activity against Chikungunya virus IMT infected in HEK 293T cells assessed as reduction in viral load measured up to 24 hrs by qRT-PCR analysis; format: functional, cell-based
Chikungunya virus [16] = test: Antiviral activity against Chikungunya virus IMT infected in HEK 293T cells assessed as reduction in viral load at 10 uM measured up to 24 hrs by qRT-PCR analysis relative to control; format: functional
[17] = Cytotoxicity against HEK293T cells assessed as reduction in cell viability after 24 hrs by CellTiter-Glo luminescent assay; format: cell-based, HEK-293T; details: human
Outline: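 HEK 293T cell viability was measured by CellTiter-Glo luminescence after 24 h exposure to serial dilutions. Data were normalized to untreated cells (100%) and reagent background (0%). CC50, the concentration reducing viability by 50%, came from a five-parameter asymmetric fit.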

Chikungunya virus [18] = test: Antiviral activity against Chikungunya virus IMT infected in HEK 293T cells assessed as reduction in viral load at 5 uM measured up to 24 hrs by qRT-PCR analysis relative to control; format: functional
[19] = Plasma concentration in C57BL/6 mouse at 3 mg/kg, iv administered as single dose measured at 24 hrs by HPLC-MS/MS analysis; format: ADME, organism-based; outline: as §1
Chikungunya virus [20] = test: Antiviral activity against wild type Chikungunya virus IMT infected in HEK293T cells assessed as reduction in virus infection after 24 hrs by FITC immunofluorescence-based single cell quantification high content screening assay; format: functional; details: HEK-293T
[21] = Plasma concentration in C57BL/6 mouse at 10 mg/kg, po administered as single dose measured within 1 hr post dose by HPLC-MS/MS analysis; format: ADME, organism-based; outline: as §1
[22] = Selectivity index, ratio of CC50 for human BJ cells to EC50 for full length Gaussia princeps Gluc-tagged Chikungunya virus IMT; format: toxicity; details: read-out: Ratio CC50/EC50
Chikungunya virus [23] = test: Antiviral activity against full length gluc-tagged Chikungunya virus 2008 Singapore SGP11 infected in HEK293T cells assessed as reduction in virus infection after 24 hrs by gaussia luciferase reporter gene assay; format: functional, cell-based; details: 2008 Singapore SGP11, HEK-293T
Chikungunya virus [24] = test: Antiviral activity against wild type Chikungunya virus IMT infected in HEK293T cells administered 2 to 4 hrs prior to infection followed by cels incubation in absence of compound from 0 hrs post infection onwards measured after 24 hrs by measured after 24 hrs post infection by FITC immunofluorescence-based single cell quantification high content screening assay; format: functional; details: HEK-293T
Chikungunya virus [25] = test: Antiviral activity against wild type Chikungunya virus IMT infected in HEK293T cells at 5 uM administered 2 to 4 hrs prior to infection followed by cels incubation in absence of compound from 0 hrs post infection onwards measured after 24 hrs by measured after 24 hrs post infection by FITC immunofluorescence-based single cell quantification high content screening assay; format: functional
Sindbis virus = test: Antiviral activity against Sindbis virus infected in HEK293T cells assessed as reduction in virus infection after 24 hrs by FITC-based assay; format: functional, cell-based; details: HEK-293T
Outline: (§3)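 This was a pan-alphavirus panel against ONNV and SINV, read by immunofluorescence-based high content screen. Serial dilutions were normalized to untreated infection (100%) and noninfected cells (0%). The EC50, the concentration inhibiting 50% infectivity, came from a five-parameter asymmetric dose-response fit.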

Chikungunya virus [26] = test: Antiviral activity against full length gluc-tagged Chikungunya virus IMT infected in human BJ cells assessed as reduction in virus infection after 24 hrs by gaussia luciferase reporter gene assay; format: functional, cell-based
Chikungunya virus [27] = test: Antiviral activity against wild type Chikungunya virus IMT infected in HEK293T cells administered during virus adsorption stage (0 hrs post infection) measured after 24 hrs post infection by FITC immunofluorescence-based single cell quantification high content screening assay; format: functional
Chikungunya virus [28] = test: Antiviral activity against wild type Chikungunya virus IMT infected in HEK293T cells at 5 uM administered 2 to 12 hrs post infection measured after 24 hrs post infection by alpha virus detection based FITC immunofluorescence-based single cell quantification high content screening assay; format: functional
Chikungunya virus [29] = test: Antiviral activity against full length gluc-tagged Chikungunya virus 2013 Caribbean CNR20235 infected in HEK293T cells assessed as reduction in virus infection after 24 hrs by gaussia luciferase reporter gene assay; format: functional, cell-based; details: 2013 Caribbean CNR20235, HEK-293T
[30] = Cytotoxicity against human BJ cells assessed as reduction in cell viability after 24 hrs by CellTiter-Glo luminescent assay; format: cell-based
Outline: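 BJ human fibroblast viability was measured by CellTiter-Glo luminescence after 24 h exposure to serial dilutions. Data were normalized to untreated cells (100%) and reagent background (0%). CC50 came from a five-parameter asymmetric fit.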

Chikungunya virus [31] = test: Antiviral activity against wild type Chikungunya virus IMT infected in HEK293T cells administered 2 to 12 hrs post infection measured after 24 hrs post infection by FITC immunofluorescence-based single cell quantification high content screening assay; format: functional
Onyong-nyong virus = test: Antiviral activity against O'nyong-nyong virus Chad infected in HEK293T cells assessed as reduction in virus infection after 24 hrs by FITC-based assay; format: functional, cell-based; details: HEK-293T; outline: as §3
Chikungunya virus [32] = test: Antiviral activity against wild type Chikungunya virus IMT infected in HEK293T cells administered 2 to 4 hrs prior to infection measured after 24 hrs post infection by FITC immunofluorescence-based single cell quantification high content screening assay; format: functional; details: HEK-293T

SMILES: CCCNC(=O)[C@@H]1C[C@H]2CCC[C@@H](C1)[C@@H]2NC(=O)c1cc2sc(Br)nc2n1Cc1ccc(OC)cc1
- concentration at 1 h [1]: 17 µM
- clearance [2]: 5.68 mL/min/kg
- concentration at 24 h [3]: < 0.5 ng/mL
- Vd [4]: 0.337 L/kg
- bioavailability [5]: 39.1%
- selectivity ratio [6]: > 14
- fold change (FC) (Chikungunya virus [7]): <=5
- Cmax [8]: 6700 ng/mL
- CLH (Liver): 26.7 µL/min
- Activity (Chikungunya virus [9]): Dose-dependent effect
- Tmax [10]: 20 min
- EC50 (Chikungunya virus [11]): 7.23 µM
- half-life [12]: 65.4 min
- half-life [13]: 83.4 min
- half-life [14]: 52 min
- inhibition (Chikungunya virus [15]): Dose-dependent effect
- fold change (FC) (Chikungunya virus [16]): <=5
- CC50 at 24 h [17]: > 100 µM
- fold change (FC) (Chikungunya virus [18]): <=5
- concentration at 24 h [19]: < 0.5 ng/mL
- EC50 (Chikungunya virus [20]): 12.6 µM
- concentration at 1 h [21]: 17 µM

SMILES: CCCNC(=O)C1CCN(C(=O)c2cc3sc(-c4ccccc4)cc3n2Cc2ccc(OC)cc2)CC1
- concentration at 1 h [1]: 2 µM
- clearance [2]: 18.6 mL/min/kg
- concentration at 24 h [3]: < 0.5 ng/mL
- Vd [4]: 2.45 L/kg
- bioavailability [5]: 22%
- selectivity ratio [22]: > 20
- EC50 (Chikungunya virus [23]): 2260 nM
- selectivity ratio [6]: > 20
- EC50 (Chikungunya virus [24]): 14 to 15 µM
- Activity (Chikungunya virus [25]): inactive
- EC50 (Sindbis virus): 1650 nM
- EC50 (Chikungunya virus [26]): 5.07 µM
- Activity (Chikungunya virus [27]): Active
- Activity (Chikungunya virus [28]): inactive
- Cmax [8]: 720 ng/mL
- CLH (Liver): 31.4 µL/min
- Activity (Chikungunya virus [9]): Dose-dependent effect
- Tmax [10]: 40 min
- EC50 (Chikungunya virus [11]): 3.3 µM
- half-life [12]: 124 min
- half-life [13]: 142 min
- half-life [14]: 44.2 min
- inhibition (Chikungunya virus [15]): Dose-dependent effect
- CC50 at 24 h [17]: > 100 µM
- EC50 (Chikungunya virus [29]): 2180 nM
- fold change (FC) (Chikungunya virus [18]): >50
- concentration at 24 h [19]: < 0.5 ng/mL
- CC50 at 24 h [30]: > 100 µM
- Activity (Chikungunya virus [31]): Active
- EC50 (Chikungunya virus [20]): 4.03 µM
- EC50 (Onyong-nyong virus): 3.24 µM
- concentration at 1 h [21]: 2 µM
- EC50 (Chikungunya virus [32]): 2500 nM

SMILES: NC(=O)c1ncn([C@@H]2O[C@H](CO)[C@@H](O)[C@H]2O)n1 [RIBAVIRIN]
- EC50 (Chikungunya virus [23]): 1890 nM
- EC50 (Chikungunya virus [26]): 9.71 µM
- EC50 (Chikungunya virus [11]): 16.2 µM
- CC50 at 24 h [17]: > 100 µM
- EC50 (Chikungunya virus [29]): 1970 nM
- CC50 at 24 h [30]: > 100 µM

SMILES: [2H]C([2H])([2H])C([2H])(NC(=O)C1CCN(C(=O)c2cc3sc(Br)cc3n2Cc2ccc(OC)cc2)CC1)C([2H])([2H])[2H]
- selectivity ratio [6]: > 65
- EC50 (Chikungunya virus [11]): 1.55 µM
- half-life [14]: 5.33 min
- CC50 at 24 h [17]: > 100 µM
- EC50 (Chikungunya virus [20]): 1.63 µM

SMILES: CCCNC(=O)C1CC12CCN(C(=O)c1cc3sc(-c4ccccc4)nc3n1Cc1ccc(OC)cc1)CC2 (stereo unspecified)
- selectivity ratio [6]: > 13
- EC50 (Chikungunya virus [11]): 7.7 µM
- half-life [14]: 41.8 min
- CC50 at 24 h [17]: > 100 µM
- EC50 (Chikungunya virus [20]): 14.1 µM

SMILES: CCCNC(=O)C1CCN(C(=O)c2cc3nc(Br)sc3n2Cc2ccc(OC)cc2)CC1
- selectivity ratio [6]: 21
- EC50 (Chikungunya virus [11]): 2.22 µM
- half-life [14]: 22.1 min
- CC50 at 24 h [17]: 46.8 µM
- EC50 (Chikungunya virus [20]): 3.87 µM

SMILES: CCCNC(=O)C1CCN(C(=O)c2cc3ccsc3n2Cc2ccc(OC)cc2)CC1
- selectivity ratio [6]: 2.6
- EC50 (Chikungunya virus [11]): 8.86 µM
- half-life [14]: 4.08 min
- CC50 at 24 h [17]: 23.4 µM
- EC50 (Chikungunya virus [20]): 6.5 µM

From ChEMBL document CHEMBL4007509, “Structural Optimizations of Thieno[3,2-b]pyrrole Derivatives for the Development of Metabolically Stable Inhibitors of Chikungunya Virus” (J Med Chem, 2017)
